Source: PubChem (The Scripps Research Institute Molecular Screening Center)
MsrA act = bovine MsrA enzyme activators, primary screen, biochemical, absorbance, HTS | Methionine sulfoxide reductase A (Bos taurus) | purified bovine MsrA, absorbance read-out | activation, % at 10.6 µM | 360,000 compounds, 0.3% hits | AID 602163, 2012; in the data active = activation above about 7.5%;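 also: 0% = vehicle and 100% = reference activator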
MsrA inhibitor = bovine MsrA enzyme inhibitors, primary screen, biochemical, absorbance, HTS; 360,000 compounds, 0.75% hits; Methionine sulfoxide reductase A (Bos taurus); purified bovine MsrA, absorbance read-out; inhibition, % at 15.5 µM;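 also: 0% = vehicle wells with enzyme and 100% = reference inhibitor wells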
MC4R antagonist = MC4R antagonists of cAMP signaling, primary screen, cell-based, TR-FRET, antagonist arm of biased-ligand search; Melanocortin receptor 4 (Homo sapiens), P32245; MC4R-expressing cells, MTII-stimulated cAMP, LANCE TR-FRET; inhibition, % at 6.5 µM; 360,000 compounds, 0.48% hits;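 active = inhibition above its plate's cutoff, the mean of tested wells on that plate plus 3 SD, cut at about 29% in these data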;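 also: 0% = Melanotan II alone and 100% = Melanotan II plus saturating MCL0020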
Target sequence (P32245 whole entry, looked up): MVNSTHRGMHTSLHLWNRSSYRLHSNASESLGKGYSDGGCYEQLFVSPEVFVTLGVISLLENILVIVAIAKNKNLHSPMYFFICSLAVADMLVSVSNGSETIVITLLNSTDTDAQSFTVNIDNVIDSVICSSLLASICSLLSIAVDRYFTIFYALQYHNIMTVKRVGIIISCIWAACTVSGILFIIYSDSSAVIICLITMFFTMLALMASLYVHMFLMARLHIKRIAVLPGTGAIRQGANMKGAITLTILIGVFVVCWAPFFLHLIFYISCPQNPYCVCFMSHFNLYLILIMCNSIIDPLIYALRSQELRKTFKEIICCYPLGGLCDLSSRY
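Material – human MC4R-expressing U2OS cells · Repeats – no replicates · Detection – TR-FRET with Eu-cAMP and labeled anti-cAMP, 671 nm · Times – compound 30 min, challenge 1 h, detection 1 h · Compound – single nominal compound dose of 6.5 µM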
MC4R ag barr = MC4R agonists recruiting beta-arrestin, primary screen, cell-based, luminescence, agonist arm of biased-ligand search. Melanocortin receptor 4 (Homo sapiens), P32245. U2OS MC4R beta-arrestin complementation; percent of melanotan II response, DMSO zero. activation, % at 8.9 µM. 360,000 compounds, 0.98% hits. AID 540308, 2011;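 active = activation above a per-plate cutoff, the mean activation of sample wells on that plate plus 3 SD, cut at about 8% in these data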
MsrA inh confirm = bovine MsrA inhibitors, retest, confirmation, biochemical, absorbance, HTS. 2,300 compounds, 41% hits. shares compounds with MsrA inhibitor. purified bovine MsrA, absorbance read-out. inhibition, % at 15.5 µM;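 also: coupled to thioredoxin reductase with NADPH and selenocystamine and DMSO as substrate; 0% = vehicle only and 100% = full effect of reference inhibitor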
* hit, by the source's call; . = no result given. A selection: hits, their analogues and other compounds. The true share with any hit is near 2.3%. Rule as the data show it, unless noted: active = inhibition above about 4.5%; inactive = the rest.

SMILES	MsrA act	MsrA inhibitor	MC4R antagonist	MC4R ag barr	MsrA inh confirm
Cc1ccc(S(=O)(=O)NC2=C(N3CCN(c4ccccc4F)CC3)C(=O)c3ccccc3C2=O)cc1	-3.0	2.1	3.3	-3.0	.
Cc1ccc(-c2ccc(/C=N/N=C3/NC(=O)C(CC(=O)O)S3)o2)c([N+](=O)[O-])c1 (stereo unspecified)	-5.5	5.9*	6.9	1.2	6.8*
CCSc1ccccc1C(=O)NCc1cccnc1	-3.1	-0.9	-0.9	-5.3	.
O=C(N/N=C/c1cccs1)c1cccc2cc[nH]c12	-6.6	5.2*	-1.4	-1.5	4.3
CSc1ccc(/C=C/C(=O)NC(=O)c2ccccc2O)cc1	-12.5	6.0*	-0.8	0.9	4.7*
N#CC1=C(N)Oc2cc(O)ccc2C1c1cccnc1 (stereo unspecified)	-2.5	0.1	3.9	-2.6	.
O=C(/C=C/c1ccc(O)c(O)c1)NC(=O)c1ccccc1O	-6.5	6.3*	0.0	2.4	4.0
CSc1ccc(/C=N/NC(=O)c2ccc3nc[nH]c3c2)cc1	-5.3	5.1*	5.9	-1.6	6.1*
COc1ccc(-c2cc(C(F)(F)F)n3nc(C(=O)N4CCOCC4)nc3n2)cc1	-6.1	7.7*	-0.1	1.4	4.9*
Cc1cccc2cc(C3CC(c4cccs4)=NN3C(=O)CCC(=O)O)c(Cl)nc12 (stereo unspecified)	-2.6	-0.3	19.9	-0.8	.
CCOC(=O)N1CCN(C(=O)c2cc3c(s2)-c2ccc(Cl)cc2S(=O)(=O)C3)CC1	-1.8	0.7	5.8	-3.2	.
O=C(NC1CCCCC1)C1CCCN(c2nnnn2-c2ccccc2)C1 (stereo unspecified)	-9.5	-0.1	-4.9	3.3	.
COc1ccc(/C=C/C(=O)Nc2ccc(OC)nc2)cc1	-4.6	4.5	10.2	-0.5	.
N#C/C(=C(/O)COC(=O)c1ccc(O)cc1)c1nc2ccccc2[nH]1	-5.0	0.0	13.5	-2.4	.
N#C/C(=C(/O)COC(=O)c1cccnc1Cl)c1nc2ccccc2[nH]1	-2.1	4.7*	4.8	-3.3	1.4
CCOc1ccc(NC(=O)N2CCC(NC(=O)C(Cc3cccc(F)c3)NC(C)=O)CC2)cc1 (stereo unspecified)	-2.7	-0.1	0.9	0.4	.
COC(=O)CSc1nc(N2CCOCC2)c2c(c1C#N)CCCC2	-1.6	8.2*	12.0	-2.2	6.9*
COc1cc(-c2nnc(-c3cccs3)o2)cc(OC)c1OC	-1.4	0.6	7.8	-1.3	.
Cc1sc2ncnc(N[C@@H](Cc3ccccc3)C(=O)O)c2c1C	-1.6	-0.1	5.6	-0.6	.
O=C1N=C(N2C=CC(=C3C=CNC=C3)C=C2)/C(=C/N=NC(=O)c2ccccc2O)S1	-5.3	5.8*	-30.3	-4.5	6.6*
N#C/C(=C(/O)c1ccco1)c1nc2ccccc2[nH]1	-12.8	7.2*	-2.4	-0.1	4.6*
Cc1ccc(C(=O)NC2CCCC2)cc1S(=O)(=O)N1CCCCC1	-2.8	0.5	1.1	-3.0	.
O=C(Nc1sc2c(c1C(=O)O)CCCCC2)c1ccco1	-1.2	6.0*	2.5	-1.8	4.4
C/C(=N\Nc1ccc([N+](=O)[O-])cc1[N+](=O)[O-])c1cccnc1	-1.1	13.0*	-1.0	-1.3	15.7*
O=C(Cc1ccc(NC(=O)C2CCN(C(=O)C3CCCCC3)CC2)cc1)Nc1ccc(C(=O)N2CCOCC2)cc1	-1.8	1.3	2.8	-1.8	.
Cc1cccc(CN2CCN(c3nc4nonc4nc3NC3CC3)CC2)c1	-17.3	2.1	-0.3	1.9	.
